Legend:
[1] = molecular target: Sodium-dependent serotonin transporter (Rattus norvegicus, UniProt P31652); experiment: Inhibition of [3H]5HT reuptake at rat brain frontal cortex serotonin transporter; assay type: tissue-based
Procedure, shortened: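 Rats were decapitated and the frontal cortex was dissected on ice. The tissue was homogenised in ice-cold 0.32 M sucrose and spun at 1500g for 10 min, then the supernatant at 20,000g for 30 min (4 °C). Synaptosomes were preincubated with compound for 5 min at 37 °C. [3H]-5-HT (300 nM) was added for 5 min at 37 °C. The reaction was stopped on ice, then filtered and counted. Active uptake was taken as the 37 °C minus 0 °C difference.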

[2] = molecular target: Sodium-dependent dopamine transporter (Rattus norvegicus, UniProt P23977); experiment: Inhibition of [3H]dopamine reuptake at rat brain frontal cortex dopamine transporter; assay type: tissue-based
Chain of Sodium-dependent dopamine transporter (P23977 whole entry): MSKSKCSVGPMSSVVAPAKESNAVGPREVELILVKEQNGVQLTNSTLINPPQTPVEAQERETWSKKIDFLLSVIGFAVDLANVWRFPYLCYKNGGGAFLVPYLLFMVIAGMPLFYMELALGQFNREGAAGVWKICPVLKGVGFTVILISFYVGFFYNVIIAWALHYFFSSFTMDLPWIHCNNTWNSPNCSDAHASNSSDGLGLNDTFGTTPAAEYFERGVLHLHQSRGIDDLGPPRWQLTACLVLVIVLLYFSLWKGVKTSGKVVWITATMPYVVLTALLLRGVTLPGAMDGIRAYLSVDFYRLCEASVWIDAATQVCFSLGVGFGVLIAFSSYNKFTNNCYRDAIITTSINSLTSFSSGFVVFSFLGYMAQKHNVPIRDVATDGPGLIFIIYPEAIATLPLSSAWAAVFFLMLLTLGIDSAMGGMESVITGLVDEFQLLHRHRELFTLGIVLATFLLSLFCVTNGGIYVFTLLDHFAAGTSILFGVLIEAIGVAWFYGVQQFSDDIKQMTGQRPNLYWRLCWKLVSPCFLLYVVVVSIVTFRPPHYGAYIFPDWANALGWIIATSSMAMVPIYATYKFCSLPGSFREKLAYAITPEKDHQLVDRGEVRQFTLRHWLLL
Procedure, shortened: (§1)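 Rat frontal cortex synaptosomes prepared at 4 °C: tissue homogenized in ice-cold 0.32 M sucrose, spun at 1500g for 10 min, and the supernatant spun at 20,000g for 30 min. The pellet was resuspended in buffer and protein measured. Synaptosomes were preincubated with compound 5 min at 37 °C, then given 300 nM [3H]-DA or [3H]-NA for 5 min at 37 °C. Uptake was stopped on ice and samples filtered and washed with artificial cerebral fluid before scintillation counting. Active uptake was taken as the 37 °C minus 0 °C difference.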

Mus musculus [3] = experiment: Antidepressant activity in po dosed mouse by forced tail suspension assay; assay type: functional
Procedure, shortened: (§2)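 Mice received a single oral dose of each isomer; the ED50 (mg/kg) was derived from the forced swimming and tail suspension tests.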

Transporter = Transporter (Rattus norvegicus, UniProt Q63380); experiment: Inhibition of [3H]norepinephrine reuptake at rat brain frontal cortex norepinephrine transporter; assay type: tissue-based; procedure, shortened: as §1
Chain of Transporter (Q63380 whole entry): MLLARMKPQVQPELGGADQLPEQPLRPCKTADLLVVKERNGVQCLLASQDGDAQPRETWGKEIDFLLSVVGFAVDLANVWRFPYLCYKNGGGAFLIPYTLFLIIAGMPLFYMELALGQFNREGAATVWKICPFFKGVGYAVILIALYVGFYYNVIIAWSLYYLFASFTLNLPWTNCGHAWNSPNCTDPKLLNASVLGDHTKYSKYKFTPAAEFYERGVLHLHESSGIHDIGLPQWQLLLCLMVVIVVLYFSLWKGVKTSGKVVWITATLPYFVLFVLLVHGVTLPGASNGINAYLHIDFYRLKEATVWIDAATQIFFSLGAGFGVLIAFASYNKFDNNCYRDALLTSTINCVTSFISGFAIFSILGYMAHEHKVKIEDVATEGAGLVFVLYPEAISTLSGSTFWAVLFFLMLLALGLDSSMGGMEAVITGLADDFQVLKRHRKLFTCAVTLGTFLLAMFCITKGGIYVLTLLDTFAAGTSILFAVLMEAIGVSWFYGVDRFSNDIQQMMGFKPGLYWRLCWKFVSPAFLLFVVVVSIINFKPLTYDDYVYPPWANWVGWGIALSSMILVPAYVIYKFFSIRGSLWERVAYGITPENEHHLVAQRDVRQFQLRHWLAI

[4] = (§3) Toxicity in po dosed mouse; assay type: organism-based; conditions: in vivo
Procedure, shortened: (§4)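 Acute toxicity was tested in mice given the compound orally. The LD50 was reported in mg/kg or g/kg.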

Mus musculus [5] = experiment: as §3; assay type: organism-based; conditions: in vivo; procedure, shortened: as §4
Mus musculus [6] = experiment: Antidepressant activity in po dosed mouse by forced swimming test; assay type: functional; procedure, shortened: as §2

Chain of Sodium-dependent serotonin transporter (P31652 whole entry): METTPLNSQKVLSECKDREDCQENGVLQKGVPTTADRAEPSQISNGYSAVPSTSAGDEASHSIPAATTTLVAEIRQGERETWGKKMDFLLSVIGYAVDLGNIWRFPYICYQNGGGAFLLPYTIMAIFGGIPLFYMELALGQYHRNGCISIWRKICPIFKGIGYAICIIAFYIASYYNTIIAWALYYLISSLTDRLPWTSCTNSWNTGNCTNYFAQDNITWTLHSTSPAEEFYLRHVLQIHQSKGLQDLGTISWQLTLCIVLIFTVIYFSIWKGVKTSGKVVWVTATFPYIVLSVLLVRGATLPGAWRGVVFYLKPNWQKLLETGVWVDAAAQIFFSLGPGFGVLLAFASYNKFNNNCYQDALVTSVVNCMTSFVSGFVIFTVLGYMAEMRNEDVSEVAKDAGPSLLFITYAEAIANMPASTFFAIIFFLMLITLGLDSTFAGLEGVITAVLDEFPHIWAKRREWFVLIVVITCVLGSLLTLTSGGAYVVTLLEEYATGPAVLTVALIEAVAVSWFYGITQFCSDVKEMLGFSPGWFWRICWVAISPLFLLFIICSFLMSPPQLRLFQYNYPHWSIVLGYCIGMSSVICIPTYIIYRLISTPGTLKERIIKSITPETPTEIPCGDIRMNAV

## COc1ccc2cc([C@@H](O)[C@@H](C)N3CCN(Cc4ccccc4)CC3)ccc2c1Cl
[1]
  IC50: 0.375 µM
[2]
  IC50: > 1000 µM
Mus musculus [3]
  ED50: 24.5 mg/kg
Transporter
  IC50: 1.25 µM
[4]
  LD50: 200 mg/kg

## COc1ccc2cc([C@H](O)[C@H](C)N3CCN(Cc4ccccc4)CC3)ccc2c1Cl
[1]
  IC50: 0.825 µM
[2]
  IC50: > 1000 µM
Mus musculus [3]
  ED50: 27.9 mg/kg
Transporter
  IC50: 0.425 µM
Mus musculus [5]
  LD50: 300 mg/kg

## COc1ccc2cc([C@H](O)[C@@H](C)N3CCN(Cc4ccccc4)CC3)ccc2c1Cl
[1]
  IC50: 0.548 µM
[2]
  IC50: 10 µM
Mus musculus [3]
  ED50: 16.5 mg/kg
Mus musculus [6]
  ED50: 24.5 mg/kg
Transporter
  IC50: 7 µM
Mus musculus [5]
  LD50: 1171 mg/kg

## COc1ccc2cc([C@@H](O)[C@H](C)N3CCN(Cc4ccccc4)CC3)ccc2c1Cl
Mus musculus [3]
  ED50: 12.6 mg/kg
Transporter
  IC50: 0.185 µM
[4]
  LD50: 1030 mg/kg

## COc1ccc2cc([C@H](O)[C@H](C)N3CCN(Cc4ccccc4)CC3)ccc2c1Cl (racemic)
Mus musculus [5]
  LD50: > 1500 mg/kg

## COc1ccc2cc([C@H](O)[C@@H](C)N3CCN(Cc4ccccc4)CC3)ccc2c1Cl (racemic)
Mus musculus [5]
  LD50: > 220 mg/kg

— ChEMBL document CHEMBL1158499, “Synthesis and antidepressant activity of optical isomers of 2-(4-benzylpiperazin-1-yl)-1-(5-chloro-6-methoxynaphthalen-2-yl) propan-1-ol (SIPI5056)” (Bioorg Med Chem Lett, 2010)
